Source: ChEMBL document CHEMBL2311425, “Histone deacetylase (HDAC) inhibitors with a novel connecting unit linker region reveal a selectivity profile for HDAC4 and HDAC5 with improved activity against chemoresistant cancer cells” (J Med Chem, 2013)

Legend:
KYSE-510 [1] = test: Potentiation of 8 uM cisplatin-induced toxicity in 0.5 uM cisplatin resistant human KYSE-510 cells at 0.5 uM pretreated for 48 hrs followed by 0.5 uM cisplatin treatment by MTT assay; assay type: functional
MDA-MB-231 [2] = test: Cytotoxicity against cisplatin resistant human MDA-MB-231 cells after 72 hrs by MTT assay; assay type: functional, cell-based; conditions: MDA-MB-231, 72 h
A2780 [3] = test: Potentiation of 1 uM cisplatin-induced toxicity in 5 uM cisplatin resistant human A2780 cells at 1.5 uM pretreated for 48 hrs followed by 5 uM cisplatin treatment by MTT assay; assay type: functional
A2780 [4] = test: Potentiation of 8 uM cisplatin-induced toxicity in 5 uM cisplatin resistant human A2780 cells at 1.5 uM pretreated for 48 hrs followed by 5 uM cisplatin treatment by MTT assay; assay type: functional
MDA-MB-231 [5] = test: Potentiation of […] cisplatin-induced toxicity in 1 uM cisplatin resistant human MDA-MB-231 cells at 1 uM pretreated for 48 hrs followed by 1 uM cisplatin treatment by MTT assay; assay type: functional
A2780 [6] = test: Potentiation of 5 uM cisplatin-induced toxicity in 5 uM cisplatin resistant human A2780 cells at 0.5 uM pretreated for 48 hrs followed by 5 uM cisplatin treatment by MTT assay; assay type: functional
MDA-MB-231 [7] = test: Potentiation of cisplatin-induced toxicity in cisplatin resistant human MDA-MB-231 cells at 1 uM pretreated for 48 hrs followed by cisplatin treatment by MTT assay; assay type: functional
Procedure, shortened: (§1)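 Resistant sublines pretreated 48 h with 1 μM HDAC inhibitor, then cisplatin over a concentration range for 72 h; MTT viability read at 544/690 nm. Cisplatin IC50 from four-parameter logistic fit of pooled data (≥3 experiments, triplicate); shift factor = IC50 of cisplatin alone divided by IC50 of the combination.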

CAL-27 [8] = test: Potentiation of cisplatin-induced toxicity in cisplatin resistant human CAL27 cells at 1 uM pretreated for 48 hrs followed by cisplatin treatment by MTT assay; assay type: functional; procedure, shortened: as §1
CAL-27 [9] = test: Cytotoxicity against cisplatin sensitive human CAL27 cells after 72 hrs by MTT assay; assay type: functional, cell-based; conditions: CAL-27, 72 h
KYSE-510 [10] = test: Potentiation of 1 uM cisplatin-induced toxicity in 0.5 uM cisplatin resistant human KYSE-510 cells at 0.25 uM pretreated for 48 hrs followed by 0.5 uM cisplatin treatment by MTT assay; assay type: functional
KYSE-510 [11] = test: Potentiation of 1 uM cisplatin-induced toxicity in 0.5 uM cisplatin resistant human KYSE-510 cells at 1 uM pretreated for 48 hrs followed by 0.5 uM cisplatin treatment by MTT assay; assay type: functional
KYSE-510 [12] = test: Cytotoxicity against cisplatin sensitive human KYSE-510 cells after 72 hrs by MTT assay; assay type: functional, cell-based; conditions: KYSE-510, 72 h
KYSE-510 [13] = test: Potentiation of 0.75 uM cisplatin-induced toxicity in 0.5 uM cisplatin resistant human KYSE-510 cells at 1 uM pretreated for 48 hrs followed by 0.5 uM cisplatin treatment by MTT assay; assay type: functional
Procedure, shortened: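 Cisplatin-resistant Kyse510 CisR (derived by weekly cycles of cisplatin over 24−30 weeks), grown in RPMI 1640 with 10% FCS at 37 °C, 5% CO₂. Test agent added 48 h before cisplatin, then 72 h further incubation. Viability by MTT (read at 544/690 nm) relative to untreated control wells. Combination index by Chou−Talalay method. Mean of three experiments.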

A2780 [14] = test: Potentiation of 10 uM cisplatin-induced toxicity in 5 uM cisplatin resistant human A2780 cells at 0.5 uM pretreated for 48 hrs followed by 5 uM cisplatin treatment by MTT assay; assay type: functional
[15] = target: T1, Protein deacetylase HDAC6 (Homo sapiens, UniProt Q9UBN7); test: Inhibition of human HDAC6 by fluorescence assay
T1 sequence (Q9UBN7 whole entry): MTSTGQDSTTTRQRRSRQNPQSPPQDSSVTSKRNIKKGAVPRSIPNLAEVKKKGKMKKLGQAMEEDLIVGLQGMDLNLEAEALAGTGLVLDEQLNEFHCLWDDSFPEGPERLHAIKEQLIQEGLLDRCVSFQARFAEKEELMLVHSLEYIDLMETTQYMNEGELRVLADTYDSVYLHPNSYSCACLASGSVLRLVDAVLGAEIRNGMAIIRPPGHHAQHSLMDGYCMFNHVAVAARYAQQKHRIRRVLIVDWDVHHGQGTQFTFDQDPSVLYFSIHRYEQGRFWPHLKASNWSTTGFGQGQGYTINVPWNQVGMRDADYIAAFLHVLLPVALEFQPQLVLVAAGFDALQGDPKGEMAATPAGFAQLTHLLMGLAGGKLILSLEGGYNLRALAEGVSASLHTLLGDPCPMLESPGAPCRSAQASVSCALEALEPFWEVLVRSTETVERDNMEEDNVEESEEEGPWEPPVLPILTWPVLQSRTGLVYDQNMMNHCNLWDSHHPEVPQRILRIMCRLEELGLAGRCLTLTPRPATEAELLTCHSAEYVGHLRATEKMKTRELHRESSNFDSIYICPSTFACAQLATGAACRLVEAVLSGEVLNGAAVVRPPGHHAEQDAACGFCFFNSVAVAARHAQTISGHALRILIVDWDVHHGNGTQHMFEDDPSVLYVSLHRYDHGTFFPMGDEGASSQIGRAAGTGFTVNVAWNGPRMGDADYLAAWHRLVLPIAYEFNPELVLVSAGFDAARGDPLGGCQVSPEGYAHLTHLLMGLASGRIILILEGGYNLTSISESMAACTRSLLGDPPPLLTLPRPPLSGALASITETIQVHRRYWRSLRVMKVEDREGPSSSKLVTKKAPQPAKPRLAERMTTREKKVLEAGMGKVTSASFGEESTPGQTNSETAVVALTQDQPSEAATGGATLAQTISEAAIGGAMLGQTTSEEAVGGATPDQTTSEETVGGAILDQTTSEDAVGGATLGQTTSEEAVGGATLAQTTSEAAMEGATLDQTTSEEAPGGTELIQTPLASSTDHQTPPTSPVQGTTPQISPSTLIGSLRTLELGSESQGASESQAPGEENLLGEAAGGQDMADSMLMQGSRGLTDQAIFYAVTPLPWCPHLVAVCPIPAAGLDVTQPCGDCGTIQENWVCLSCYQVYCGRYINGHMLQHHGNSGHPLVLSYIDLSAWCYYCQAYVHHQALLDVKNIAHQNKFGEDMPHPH

MDA-MB-231 [16] = test: Potentiation of 10 uM cisplatin-induced toxicity in 1 uM cisplatin resistant human MDA-MB-231 cells at 0.5 uM pretreated for 48 hrs followed by 1 uM cisplatin treatment by MTT assay; assay type: functional
CAL-27 [17] = test: Potentiation of 2.5 uM cisplatin-induced toxicity in 1 uM cisplatin resistant human CAL27 cells at 1.5 uM pretreated for 48 hrs followed by 1 uM cisplatin treatment by MTT assay; assay type: functional

For `Cc1cc(C)cc(C(=O)NOCCCCCC(=O)NO)c1`, the Activity (KYSE-510 [1]) was “Dose-dependent effect”, the “fractional inhibitory concentration index (FICI)” value (KYSE-510 [1]) was 0.16 and the IC50 (MDA-MB-231 [2]) was 1680 nM. For the same compound, the Activity (A2780 [3]) was “Dose-dependent effect”, the “fractional inhibitory concentration index (FICI)” value (A2780 [3]) was 0.97 and the Activity (A2780 [4]) was “Dose-dependent effect”. The “fractional inhibitory concentration index (FICI)” value (A2780 [4]) was 0.74, the Activity (MDA-MB-231 [5]) was “Dose-dependent effect” and the “fractional inhibitory concentration index (FICI)” value (MDA-MB-231 [5]) was 0.75. For the same compound, the Activity (A2780 [6]) was “Dose-dependent effect”, the “fractional inhibitory concentration index (FICI)” value (A2780 [6]) was 0.73 and the Activity (MDA-MB-231 [7]) was “Dose-dependent effect”. For the same compound, the fold change (FC) (MDA-MB-231 [7]) was 3.53, the Activity (CAL-27 [8]) was “Dose-dependent effect” and the fold change (FC) (CAL-27 [8]) was 21.6. For the same compound, the IC50 (CAL-27 [9]) was 1030 nM, the Activity (KYSE-510 [10]) was “Dose-dependent effect” and the “fractional inhibitory concentration index (FICI)” value (KYSE-510 [10]) was 0.13. For the same compound, the Activity (KYSE-510 [11]) was “Dose-dependent effect”, the “fractional inhibitory concentration index (FICI)” value (KYSE-510 [11]) was 0.05 and the IC50 (KYSE-510 [12]) was 2960 nM. The Activity (KYSE-510 [13]) was “Dose-dependent effect”, the “fractional inhibitory concentration index (FICI)” value (KYSE-510 [13]) was 0.05 and the Activity (A2780 [14]) was “Dose-dependent effect”. For the same compound, the “fractional inhibitory concentration index (FICI)” value (A2780 [14]) was 0.69, the IC50 [15] was 55.7 nM and the Activity (MDA-MB-231 [16]) was “Dose-dependent effect”. For the same compound, the Activity (CAL-27 [17]) was “Dose-dependent effect” and the “fractional inhibitory concentration index (FICI)” value (CAL-27 [17]) was 0.34.
